The results in this text go back to ChEMBL document CHEMBL1828547, “Synthesis and antimalarial activity of 2-guanidino-4-oxoimidazoline derivatives” (J Med Chem, 2011).

Data set [1] in a line: Half life in po dosed rhesus monkey. In kind it is ADME, organism-based, Macaca mulatta. The settings on record: in vivo.
In data set [2] the test system is Rhesus monkey. In words: Drug uptake in im dosed rhesus monkey measured after 24 hrs. Type of data set: ADME, organism-based, Macaca mulatta. The settings on record: in vivo.
The test system of data set [3] is Rhesus monkey. In words: Drug uptake in rhesus monkey after 24 hrs relative to control. In kind it is ADME, organism-based, Macaca mulatta. The settings on record: in vivo.
Data set [4] is described as follows: Half life in im dosed rhesus monkey. In kind it is ADME, organism-based, Macaca mulatta. Particulars: in vivo.
The test system of data set [5] is Rhesus monkey. In words: Drug uptake in po dosed rhesus monkey assessed as 1-(3,4-dichlorophenyl)-2-(1-isopropyl-4,5-dioxo-4,5-dihydro-1H-imidazol-2-yl)guanidine measured after 24 hrs. Type of data set: ADME, organism-based, Macaca mulatta. Particulars: in vivo.
For data set [6], the system named is Rhesus monkey. Briefly: Drug uptake in po dosed rhesus monkey measured after 24 hrs. In kind it is ADME, organism-based, Macaca mulatta. Particulars: in vivo.
Data set [7] has as its system Rhesus monkey. Briefly: Drug uptake in im dosed rhesus monkey assessed as 1-(3,4-dichlorophenyl)-2-(1-isopropyl-4,5-dioxo-4,5-dihydro-1H-imidazol-2-yl)guanidine measured after 24 hrs. In kind it is ADME, organism-based, Macaca mulatta. The settings on record: in vivo.
For data set [8], the system named is Plasmodium cynomolgi. In words: Antimalarial activity against Plasmodium cynomolgi infected in rhesus monkey assessed as delay in patency time at 0.316 mg/kg, po administered one day before infection, on day of infection followed by 1 day post infection. In kind it is functional. The method in brief:
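Rhesus monkeys challenged with P. cynomolgi sporozoites. Oral dosing on days −1, 0 and 1 in HECT or MC vehicle, with dose in (mg/kg)/day. Read-out is the first day of patency and the delay in patency relative to vehicle-treated controls.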

Data set [9] deals with Plasmodium cynomolgi. In words: Antimalarial activity against Plasmodium cynomolgi infected in rhesus monkey assessed as time delayed in relapse of patency at 10 mg/kg/day, po administered for 7 days. Type of data set: functional. The method in brief: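 Rhesus monkeys that developed P. cynomolgi parasitemia in the prophylaxis test were used once parasitemia reached 5000 parasites/mm³. Oral chloroquine 10 (mg/kg)/day was given for 7 days, with test agent given alongside. Relapse was monitored. Monkeys with no relapse after 100 days were counted as radically cured. Relapsing controls were retreated with chloroquine and followed for a second relapse.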

By half-life is commonly meant the time needed for the level to fall by half in the phase considered.

Consider `CC(C)N1C(=O)C(=O)NC1=NC(=NC(=O)OC(C)(C)C)Nc1ccc(Cl)c(Cl)c1`, for which the half-life was 534 min in [1] and 2.94 days in [4]. In addition, the Drug uptake in the data set on Rhesus monkey [2] is 96%; in the data set on Rhesus monkey [5] it was 4%; in the data set with Rhesus monkey [6], 86%; in the data set with Rhesus monkey [7], 4%. The Ratio with Rhesus monkey [3] was 10.
`COc1cc(C)c2c(Oc3cccc(C(F)(F)F)c3)c(OC)cc(NC(C)CCCN)c2n1` (centres undefined) [TAFENOQUINE]: the Time in the data set on Plasmodium cynomolgi [8] came to 2 days.
Turning to `CCN(CC)CCCC(C)Nc1ccnc2cc(Cl)ccc12` (centres undefined) [CHLOROQUINE], the Time with Plasmodium cynomolgi [9] stood at 11 days.
